ChEMBL document CHEMBL4610117 (J Med Chem, 2020)
pIC50, pKd: −log10 of the molar value. Activity calls are given as the source filed them. The rule behind the calls is not given here.

How the values were obtained:
SU-DHL-8 = experiment: Antiproliferative activity against human SUDHL8 cells assessed as reduction in cell viability measured after 4 days by celltiter-glo luminescent assay; assay type: functional, cell-based; settings: SU-DHL-8, 96 h
[1] = Clearance in rat liver microsomes at 1 uM measured after 2 to 60 mins in presence of NADP by LC-MS/MS analysis; assay type: ADME, Microsome
[2] = Clearance in Wistar rat at 0.3 to 0.5 mg/kg, iv administered as bolus dose by LC-MS/MS analysis; assay type: ADME, organism-based; settings: in vivo
[3] = Volume of distribution at steady state in Wistar rat at 0.3 to 0.5 mg/kg, iv administered as bolus dose by LC-MS/MS analysis; assay type: ADME, organism-based; settings: in vivo, read-out: Vdss
[4] = Apparent half life in Wistar rat at 0.3 to 0.5 mg/kg, iv administered as bolus dose by LC-MS/MS analysis; assay type: ADME, organism-based; settings: in vivo, read-out: t1/2(app) (converted)
[5] = Inhibition of PI3K/AKT/mTOR signaling pathway in human MCF7 cells assessed as reduction in AKT phosphorylation at Ser473 residues measured after 30 mins by HTRF assay; settings: MCF7, 0.5 h
[6] = target: DNA-dependent protein kinase catalytic subunit (Homo sapiens, UniProt P78527); experiment: Inhibition of DNA-PK (unknown origin)
[7] = target: Serine-protein kinase ATM (Homo sapiens, UniProt Q13315); experiment: Inhibition of N-terminally FLAG-tagged recombinant full-length ATM (unknown origin) expressed in […] cells using biotin-PEG2-SVEPPLSQETFSD as substrate preincubated for 15 mins followed by substrate addition and measured after 90 mins by TR-FRET assay
Procedure, shortened: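 Full-length N-terminal FLAG ATM from HEK293-6E, anti-FLAG purified, typically 15 nM. Compound was pre-bound 15 min at 22 °C in HEPES pH 7.0 buffer with MgCl2, KCl, DTT, BSA and Igepal. The reaction ran with 10 μM ATP and 1 μM peptide (final) for 90 min at 22 °C and was stopped with EDTA, streptavidin-XL665 and Eu anti-phospho-p53(Ser15). […] 11 concentrations, 20 μM–0.07 nM, in duplicate.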

[8] = target: T1, Cyclin-G-associated kinase (Homo sapiens, UniProt O14976); experiment: Binding affinity to wild-type human partial length GAK (G13 to Y338 residues) expressed in bacterial expression system by Kinomescan method
T1 sequence (O14976 whole entry): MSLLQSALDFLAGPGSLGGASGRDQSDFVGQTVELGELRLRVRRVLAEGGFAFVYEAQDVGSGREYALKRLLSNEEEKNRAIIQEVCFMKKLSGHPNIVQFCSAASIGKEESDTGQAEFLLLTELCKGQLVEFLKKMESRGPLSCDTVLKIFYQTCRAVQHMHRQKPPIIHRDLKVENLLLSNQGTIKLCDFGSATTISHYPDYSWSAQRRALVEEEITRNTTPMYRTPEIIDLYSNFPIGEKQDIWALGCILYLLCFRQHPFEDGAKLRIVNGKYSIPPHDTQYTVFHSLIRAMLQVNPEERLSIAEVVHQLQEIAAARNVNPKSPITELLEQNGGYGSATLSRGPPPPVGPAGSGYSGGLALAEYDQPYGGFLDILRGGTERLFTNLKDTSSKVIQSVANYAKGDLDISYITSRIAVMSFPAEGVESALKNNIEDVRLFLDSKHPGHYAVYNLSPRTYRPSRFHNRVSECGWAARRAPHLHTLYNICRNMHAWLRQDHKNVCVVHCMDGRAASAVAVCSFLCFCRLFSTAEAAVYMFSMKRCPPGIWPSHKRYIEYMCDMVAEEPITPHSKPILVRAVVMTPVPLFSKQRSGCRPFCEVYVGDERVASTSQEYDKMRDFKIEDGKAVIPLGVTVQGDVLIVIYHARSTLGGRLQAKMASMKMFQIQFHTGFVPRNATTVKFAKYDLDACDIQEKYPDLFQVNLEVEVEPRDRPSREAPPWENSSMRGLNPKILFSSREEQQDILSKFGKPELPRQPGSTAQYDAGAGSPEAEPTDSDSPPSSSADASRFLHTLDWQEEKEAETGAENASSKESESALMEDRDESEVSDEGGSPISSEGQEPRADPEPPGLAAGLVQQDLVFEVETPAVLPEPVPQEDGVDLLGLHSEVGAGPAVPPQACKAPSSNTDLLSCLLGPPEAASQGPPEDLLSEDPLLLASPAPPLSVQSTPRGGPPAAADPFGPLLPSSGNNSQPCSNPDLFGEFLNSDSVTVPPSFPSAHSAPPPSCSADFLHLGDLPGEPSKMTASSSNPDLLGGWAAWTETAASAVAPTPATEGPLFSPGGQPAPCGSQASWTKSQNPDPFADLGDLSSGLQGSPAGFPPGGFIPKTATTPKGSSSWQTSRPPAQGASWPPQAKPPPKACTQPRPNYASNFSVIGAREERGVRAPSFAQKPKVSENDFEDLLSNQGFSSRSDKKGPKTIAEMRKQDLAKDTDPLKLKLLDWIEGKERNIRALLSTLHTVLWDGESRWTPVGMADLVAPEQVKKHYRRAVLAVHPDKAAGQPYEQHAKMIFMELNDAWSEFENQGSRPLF

[9] = target: Serine/threonine-protein kinase RIO2 (Homo sapiens, UniProt Q9BVS4); experiment: Binding affinity to wild-type human partial length RIOK2 (M1 to D313 residues) expressed in mammalian expression system by Kinomescan method
Sequence of Serine/threonine-protein kinase RIO2 (Q9BVS4 whole entry, the tested form may be a part): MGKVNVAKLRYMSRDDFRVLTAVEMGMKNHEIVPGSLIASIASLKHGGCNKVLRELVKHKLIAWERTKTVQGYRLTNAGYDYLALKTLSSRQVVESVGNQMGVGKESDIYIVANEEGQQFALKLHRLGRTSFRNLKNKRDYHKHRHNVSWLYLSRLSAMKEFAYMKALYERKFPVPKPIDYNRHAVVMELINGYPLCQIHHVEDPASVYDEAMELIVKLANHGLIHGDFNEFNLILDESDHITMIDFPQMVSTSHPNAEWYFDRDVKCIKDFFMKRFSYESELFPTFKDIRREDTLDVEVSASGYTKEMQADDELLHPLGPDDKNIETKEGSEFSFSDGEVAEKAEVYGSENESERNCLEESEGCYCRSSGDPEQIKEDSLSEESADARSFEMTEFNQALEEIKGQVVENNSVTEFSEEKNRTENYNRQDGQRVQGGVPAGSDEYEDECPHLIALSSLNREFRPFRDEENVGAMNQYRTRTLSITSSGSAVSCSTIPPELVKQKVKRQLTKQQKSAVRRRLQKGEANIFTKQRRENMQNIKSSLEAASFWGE

[10] = Maximum oral bioavailability in dog liver microsomes based well stirred liver model at 1 uM measured after 2 to 60 mins in presence of NADP by LC-MS/MS analysis; assay type: ADME, Canis lupus familiaris, Microsome; settings: read-out: Fmax
[11] = Protein binding in rat plasma assessed as unbound fraction at 3 uM measured after 7 hrs by LC-MS/MS analysis; assay type: ADME, cell-free
[12] = Volume of distribution at steady state in Beagle dog at 0.3 to 0.5 mg/kg, iv administered as bolus dose by LC-MS/MS analysis; assay type: ADME, organism-based, Canis lupus familiaris; settings: in vivo, read-out: Vdss
[13] = Apparent half life in NMRI mouse at 0.3 to 0.5 mg/kg, iv administered as bolus dose by LC-MS/MS analysis; assay type: ADME, organism-based; settings: in vivo
[14] = Oral bioavailability in Beagle dog at 0.6 to 1 mg/kg by LC-MS/MS analysis; assay type: ADME, organism-based, Canis lupus familiaris; settings: in vivo
[15] = target: T2, Serine/threonine-protein kinase ATR (Homo sapiens, UniProt Q13535); experiment: In vivo inhibition of ATR in human SUDHL8 cells harboring ATM K1964E mutant xenografted CB-17 mouse assessed as reduction in ATR phosphorylation at 50 mg/kg, po bid dosed every 3 days followed by 4 days interval; assay type: functional, organism-based
T2 sequence (Q13535 whole entry, looked up): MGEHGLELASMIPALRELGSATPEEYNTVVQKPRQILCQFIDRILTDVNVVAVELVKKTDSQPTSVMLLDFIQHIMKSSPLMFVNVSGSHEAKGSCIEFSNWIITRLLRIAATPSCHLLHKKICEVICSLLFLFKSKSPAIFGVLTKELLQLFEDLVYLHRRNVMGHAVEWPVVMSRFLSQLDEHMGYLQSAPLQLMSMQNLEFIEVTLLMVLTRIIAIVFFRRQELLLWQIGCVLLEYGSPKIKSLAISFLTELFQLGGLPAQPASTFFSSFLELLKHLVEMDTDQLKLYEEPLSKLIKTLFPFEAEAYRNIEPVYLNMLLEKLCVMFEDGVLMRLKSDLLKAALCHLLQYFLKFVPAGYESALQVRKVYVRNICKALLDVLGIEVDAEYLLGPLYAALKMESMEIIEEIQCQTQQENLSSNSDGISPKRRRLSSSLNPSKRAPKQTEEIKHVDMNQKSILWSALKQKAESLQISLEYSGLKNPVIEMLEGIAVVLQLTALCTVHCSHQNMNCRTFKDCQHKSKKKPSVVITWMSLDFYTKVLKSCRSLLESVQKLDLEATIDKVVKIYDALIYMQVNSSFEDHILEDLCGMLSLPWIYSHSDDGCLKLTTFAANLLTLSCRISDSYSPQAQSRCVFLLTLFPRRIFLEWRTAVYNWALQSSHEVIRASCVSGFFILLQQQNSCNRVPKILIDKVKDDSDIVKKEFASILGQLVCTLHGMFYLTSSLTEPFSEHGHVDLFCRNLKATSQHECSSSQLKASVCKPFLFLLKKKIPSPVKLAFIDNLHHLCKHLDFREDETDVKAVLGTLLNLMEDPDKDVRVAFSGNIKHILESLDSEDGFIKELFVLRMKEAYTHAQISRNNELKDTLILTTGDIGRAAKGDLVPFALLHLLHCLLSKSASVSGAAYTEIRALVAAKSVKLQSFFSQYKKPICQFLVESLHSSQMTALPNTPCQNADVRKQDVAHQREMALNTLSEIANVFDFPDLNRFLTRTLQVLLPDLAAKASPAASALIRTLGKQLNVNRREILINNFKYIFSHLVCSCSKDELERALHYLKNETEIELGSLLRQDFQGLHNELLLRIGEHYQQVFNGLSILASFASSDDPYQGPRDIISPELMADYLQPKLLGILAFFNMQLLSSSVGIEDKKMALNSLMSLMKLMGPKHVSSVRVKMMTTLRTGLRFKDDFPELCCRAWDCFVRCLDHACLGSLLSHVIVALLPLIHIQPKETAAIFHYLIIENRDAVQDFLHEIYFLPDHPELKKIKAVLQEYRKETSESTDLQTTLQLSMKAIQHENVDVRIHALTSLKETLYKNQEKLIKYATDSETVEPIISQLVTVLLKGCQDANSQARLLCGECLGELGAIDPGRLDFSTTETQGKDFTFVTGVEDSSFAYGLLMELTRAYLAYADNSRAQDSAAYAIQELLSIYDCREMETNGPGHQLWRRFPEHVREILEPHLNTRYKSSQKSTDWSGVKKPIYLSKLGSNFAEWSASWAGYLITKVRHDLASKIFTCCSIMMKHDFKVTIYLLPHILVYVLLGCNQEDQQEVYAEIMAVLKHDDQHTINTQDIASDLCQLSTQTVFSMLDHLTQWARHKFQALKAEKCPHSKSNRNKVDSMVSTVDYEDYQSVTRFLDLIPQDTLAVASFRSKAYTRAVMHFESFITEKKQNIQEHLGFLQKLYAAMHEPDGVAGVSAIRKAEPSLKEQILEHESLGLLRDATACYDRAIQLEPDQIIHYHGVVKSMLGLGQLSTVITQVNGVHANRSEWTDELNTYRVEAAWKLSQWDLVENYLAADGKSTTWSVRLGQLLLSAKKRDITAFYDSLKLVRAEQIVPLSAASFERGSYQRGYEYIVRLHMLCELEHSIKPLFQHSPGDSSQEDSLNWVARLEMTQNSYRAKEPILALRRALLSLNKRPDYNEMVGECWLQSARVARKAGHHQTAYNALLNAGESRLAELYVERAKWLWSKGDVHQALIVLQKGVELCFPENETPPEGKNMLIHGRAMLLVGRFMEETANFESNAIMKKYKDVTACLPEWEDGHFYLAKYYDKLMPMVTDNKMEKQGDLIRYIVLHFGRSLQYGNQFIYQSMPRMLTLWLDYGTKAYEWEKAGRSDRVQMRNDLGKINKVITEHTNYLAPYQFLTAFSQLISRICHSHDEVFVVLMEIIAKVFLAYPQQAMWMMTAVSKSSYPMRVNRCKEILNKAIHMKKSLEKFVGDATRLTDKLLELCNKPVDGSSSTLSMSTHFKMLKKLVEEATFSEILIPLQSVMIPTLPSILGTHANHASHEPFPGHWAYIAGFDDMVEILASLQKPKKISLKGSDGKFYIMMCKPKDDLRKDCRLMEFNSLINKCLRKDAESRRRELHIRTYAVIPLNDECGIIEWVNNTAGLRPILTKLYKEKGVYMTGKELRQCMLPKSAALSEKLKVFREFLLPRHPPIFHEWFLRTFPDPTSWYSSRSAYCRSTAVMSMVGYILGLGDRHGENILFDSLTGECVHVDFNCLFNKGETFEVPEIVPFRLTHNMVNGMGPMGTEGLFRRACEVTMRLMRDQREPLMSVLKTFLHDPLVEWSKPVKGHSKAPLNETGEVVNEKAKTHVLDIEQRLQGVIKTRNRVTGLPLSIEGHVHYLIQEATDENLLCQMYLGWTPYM

[16] = target: T2, Serine/threonine-protein kinase ATR; experiment: In vivo inhibition of ATR in human SUDHL8 cells harboring ATM K1964E mutant xenografted CB-17 mouse assessed as change in pH2AX level at 50 mg/kg, po bid dosed every 3 days followed by 4 days interval; assay type: functional, organism-based
[17] = Toxicity in NOD/SCID mouse xenografted with human CR5038 cells assessed as body weight loss at 20 mg/kg, po qd dosed every 2 days followed by 5 days interval measured on day 11 to 14 and 28 to 31 in presence of carboplatin relative to control; assay type: organism-based; settings: in vivo

C[C@@H]1COCCN1c1cc(-c2ccnn2C)c2ccnc(-c3ccn[nH]3)c2n1 [ELIMUSERTIB]
pIC50 (SU-DHL-8): 8.05
CLH [1]: 0.52 L/h/kg
clearance [2]: 20 mL/min/kg
Vd [3]: 1.7 L/kg
half-life [4]: 78 min
pIC50 [5]: 7.46
pIC50 [6]: 6.48
pIC50 [7]: 5.85
pKd [8]: 6.24
pKd [9]: 6.18
Fh at 1 µM [10]: 54%
fraction unbound at 7 h, 3 µM [11]: 0.17
Vd [12]: 1 L/kg
t1/2(app) [13]: 10.2 min
bioavailability [14]: 51%
inhibition [15]: Active
inhibition [16]: Active
Activity [17]: 11 to 15%
